This is a sample that favours compounds with a hit; in the whole collection about 2.5% have one here.
OX1R antag-1 = OX1R (human) antagonism; O43613; OX1R-expressing cells, FRET antagonist read-out; inhibition, % at 6.6 µM; 330,000 compounds, 1.8% hits; AID 485270; in the data active = inhibition mostly above about 38%, no sharp cut-off; inactive = mostly below about 40%;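 note: 0% = agonist challenge alone and 100% = reference antagonist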
Target sequence (O43613 whole entry, looked up): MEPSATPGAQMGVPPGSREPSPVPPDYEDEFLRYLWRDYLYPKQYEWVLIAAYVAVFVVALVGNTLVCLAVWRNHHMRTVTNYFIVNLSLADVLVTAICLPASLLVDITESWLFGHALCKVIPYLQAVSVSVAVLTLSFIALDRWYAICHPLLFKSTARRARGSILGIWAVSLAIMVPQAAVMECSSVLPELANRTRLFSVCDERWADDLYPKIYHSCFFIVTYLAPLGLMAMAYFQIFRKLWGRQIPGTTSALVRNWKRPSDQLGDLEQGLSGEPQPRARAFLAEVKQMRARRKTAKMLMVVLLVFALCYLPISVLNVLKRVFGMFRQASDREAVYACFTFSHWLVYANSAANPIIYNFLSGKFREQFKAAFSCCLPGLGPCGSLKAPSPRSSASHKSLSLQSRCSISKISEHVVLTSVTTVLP
TRPML3 agonist = activates the human TRPML3 channel; AID 1448; activation, % at 3 µM; HEK293 TRPML3-YFP, Fluo-8 calcium fluorescence; 100% = the carbachol control signal; 220,000 compounds, 0.29% hits; Q8TDD5;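 active = activation above its plate's cutoff, the mean activation of the plate's test wells plus 3 SD, cut at about 12% in these data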;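 note: 0% = DMSO only wells and 100% = carbachol wells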
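Material: HEK293 cells stably carrying human TRPML3-YFP; compound dosing: single dose, 3 µM final nominal compound, 0.3% DMSO final; incubation: 1-h 37 °C dye load, 5-s basal, 120-s post-compound reads; technique: Fluo-8 intracellular calcium fluorescence, excitation 470-495 nm, emission 515-575 nm; read-out basis: percent activation from peak-to-basal fluorescence ratio, scaled between DMSO and carbachol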
OX1R antag-2 = blocks the human orexin 1 receptor; O43613; 330,000 compounds, 0.43% hits; CHO/OX1R cells, Fluo-8 calcium fluorescence, orexin A; inhibition, % at 5 µM;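 active = inhibition above its plate's threshold, mean inhibition of all tested compounds on the plate plus 3 SD, cut at about 37% in these data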;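 note: 0% = orexin A challenge wells and 100% = SB-334867-A antagonist wells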
TRPN1 ag = zebrafish TRPN1 (NompC) channel agonism. HEK293 zebrafish TRPN1-YFP, Fluo-8 calcium fluorescence; 100% = response to 87 µM carbachol. activation, % at 3 µM. 220,000 compounds, 0.18% hits. AID 1424;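 active = activation above its plate's cutoff, the mean activation of test wells on that plate plus 3 SD, cut at about 19% in these data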;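 note: 0% = DMSO alone and 100% = 87 µM carbachol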
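Material: zebrafish TRPN1-YFP in HEK293 cells. Doses: one dose of 3 µM, 0.3% DMSO. Incubation: dye 1 h 37 °C plus 30 min RT. Measured by: intracellular calcium fluorescence with Fluo-8.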
CHO parental Ca = signal in parental CHO cells, OX1R antagonist counter-screen; inhibition, % at 5.6 µM; parental CHO-K1, ATP-induced calcium, Fluo-8 fluorescence; 330,000 compounds, 0.63% hits;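 active = inhibition above that plate's mean sample inhibition plus 3 SD, cut at about 26% in these data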;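 note: 0% = ATP-challenged DMSO wells and 100% = DMSO wells without ATP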
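Assay system: parental CHO cells; Read-out basis: percent inhibition of ATP-evoked calcium rise, normalized to controls; Benchmarks: ATP and no-ATP DMSO wells; Compound dosing: single nominal dose of 5.6 µM per compound; Signal: Fluo-8 calcium dye fluorescence; Also added: ATP as calcium-mobilizing challenge; Repeats: singlicate.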
* marks the source's active call; other numbers are inactive results; . = not tested or not shown.

SMILES	OX1R antag-1	TRPML3 agonist	OX1R antag-2	TRPN1 ag	CHO parental Ca
CCOc1ccc(NC(=O)CN(C)C(=O)CCCOc2ccc(Br)cc2)cc1OCC	22	.	-18	.	-34
[O-][n+]1cccc2c(Br)cc(Br)c(O)c21	44	1	13	0	30*
CCc1ccc(OCC(O)CN2CCN(c3ccc(OC)cc3)CC2)cc1 (centres undefined)	-7	.	-37	.	-30
O=C(O)c1cccc(-c2ccc(/C=N/Nc3ccc([N+](=O)[O-])cc3)o2)c1	12	11	54*	24*	33*
CCc1c(C2(O)CCCCC2)[nH]c2cc(C(F)(F)F)ccc12	64*	.	45*	.	-4
C#CCNC(=O)C1=C[C@H](c2cn(C(C)=O)c3ccccc23)C[C@H](OCc2ccc(CO)cc2)O1	21	2	5	2	-9
CCc1cc2ccc(C)cc2nc1SCC(=O)c1ccc(NC(C)=O)cc1	37	-1	-11	0	-28
CCNC(=S)N1CCN(c2nc(-c3ccc(F)cc3)cs2)CC1	21	.	48*	.	65*
CC(=O)Nc1ccc(Nc2nnc(-c3ccc(C)c(S(=O)(=O)NCC4CCCO4)c3)c3ccccc23)cc1 (centres undefined)	16	0	-28	1	-18
O=C(Nc1ccc2nc(-c3cccs3)c(-c3cccs3)nc2c1)NC1CC1	58*	1	-7	-1	4
COc1ccc([N+](=O)[O-])cc1NC(=S)NC(C)=O	12	1	-13	1	-2
COc1ccccc1CNC(=O)C(=O)NCCC1CCCCN1S(=O)(=O)c1ccccc1 (centres undefined)	37	.	-20	.	-8
Cn1nc(C(C)(C)C)cc1C(=O)NCc1ccc(N2CCCC2=O)cc1	30	1	19	2	37*
Cc1ccc2c(c1)N(C(=O)CCC(=O)N1CCN(c3cccc(C)c3C)CC1)CCO2	40*	.	-28	.	-24
Cc1ccc2c(=O)n3c(nc2c1)C(Cc1ccccc1)NC(=O)c1ccc(Cl)cc1-3 (centres undefined)	3	.	-15	.	-19
O=C1C(NS(=O)(=O)c2cccs2)=C(N2CCN(Cc3ccccc3)CC2)C(=O)c2ccccc21	37	-1	-20	-1	-23
CC(C)CNC(=O)CCCc1c[nH]c2ccccc12	27	-1	-22	0	-12
O=C(Nc1ccc2nc3n(c(=O)c2c1)CCCC3)c1cc([N+](=O)[O-])ccc1F	52*	0	-4	0	8
CC(=O)c1ccc(OCc2cc(C(=O)NC(C)CCn3cccn3)no2)cc1 (centres undefined)	2	.	-9	.	4
COc1ccc(NS(=O)(=O)c2ccc(C(=O)N3CCN(c4ccc(F)cc4)CC3)cc2)cc1	8	.	34	.	27*
COc1ccc(NC(=O)Nc2ccc([N+](=O)[O-])cc2)cn1	34	.	15	.	43*
CC(NC(=O)COC(=O)c1c[nH]c2ccccc12)c1ccccc1 (centres undefined)	43*	.	32	.	-9
Cc1ccc(S(=O)(=O)CC(N)=O)cc1	26	1	-7	-1	70*
CCOC(=O)c1ccc(N2C(=O)CC(C)(CC)CC2=O)cc1	5	0	-27	1	4
CCOC(=O)C1CCN(c2c(NCCN(CC)c3ccccc3)c(=O)c2=O)CC1	19	1	-11	2	-14
SMILES	OX1R antag-1	TRPML3 agonist	OX1R antag-2	TRPN1 ag	CHO parental Ca
O=C(Nc1ccc(Cl)cc1)C1CCCCN1S(=O)(=O)c1ccccc1 (centres undefined)	28*	.	20	.	6
COc1ccc(Br)cc1/C=N/NC(=O)c1cc(Br)ccc1O	17	1	-19	2	9
COc1ccc(NC(=O)c2ccc3ccccc3c2)cc1	11	.	-3	.	42*
Cc1c(C2(O)CCCCC2)[nH]c2cc(C(F)(F)F)ccc12	71*	.	91*	.	65*
O=C(c1ccco1)N1CCN(C(=O)N2CCCC2)CC1	3	0	4	3	9
Cc1cc(C)n2nc(C(=O)OCC(=O)NNC(=O)c3ccc(Cl)cc3)nc2n1	16	.	-11	.	0
O=C(c1ccco1)N1CCN(C(=O)c2[nH]ncc2[N+](=O)[O-])CC1	19	1	0	1	2
N#Cc1nccnc1S(=O)(=O)c1cccs1	109*	2	31	1	44*
CCN1C(=O)c2cccc3c(S(=O)(=O)NCCCN4CCOCC4)ccc1c23	75	1	-31	0	-18
COc1cc(S(=O)(=O)N2CCOCC2)cc(C(=O)OCC(=O)NCc2ccco2)c1OC	0	.	-17	.	-1
O=C1c2cc([N+](=O)[O-])ccc2-c2ncccc21	67*	1	-15	0	3

High-throughput results (PubChem)
